How the values were obtained:
HeLa [1] = assay: Estrogenic activity in human HeLa cells assessed as Bcl-xL gene transcriptional activity at 10 nM after 24 hrs by RT-PCR relative to 17-beta-estradiol; assay type: functional
Summary of the method: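 HeLa cells grown in DMEM with 5% FBS (37 °C, 5% CO2, 24 h), then moved to phenol red-free DMEM with 5% charcoal-stripped FBS for 24 h. Exposed to 10^-8 M compound (final) for 24 h. Controls: 10^-8 M 17β-estradiol, 0.01% DMSO. Total RNA extracted, reverse transcribed. Bcl-xL PCR: 28 cycles (94 °C 30 s, 60 °C 30 s, 72 °C 30 s), same profile as HPRT.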

HeLa [2] = assay: Estrogenic activity in human HeLa cells assessed as ERbeta gene transcriptional activity at 10 nM after 24 hrs by RT-PCR relative to 17-beta-estradiol; assay type: functional
Summary of the method: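 Steroid-depleted HeLa cells (24 h in phenol red-free DMEM, 5% charcoal-stripped FBS) treated 24 h with compound at 10^-8 M final. 17β-Estradiol at 10^-8 M was the positive control and 0.01% DMSO the negative. RNA isolated and converted to cDNA. ERβ PCR: 32 cycles (94 °C 30 s, 56 °C 30 s, 72 °C 30 s), final extension 7 min.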

O=C(/C=C/c1ccc(O)cc1)CCCCc1ccccc1
Activity (HeLa [1]): 74.41%
Activity (HeLa [2]): 70.33%

O=C(/C=C/C=C/c1ccccc1)CCc1ccc(O)cc1
Activity (HeLa [1]): 74.54%
Activity (HeLa [2]): 87.75%

O[C@@H](/C=C/C=C/c1ccccc1)CCc1ccccc1
Activity (HeLa [1]): 62.51%
Activity (HeLa [2]): 75.42%

COc1ccc(CCC(=O)CC/C=C/c2ccccc2)cc1
Activity (HeLa [1]): 71.4%
Activity (HeLa [2]): 58.51%

CC(=O)Oc1ccc(CCC(=O)CC/C=C/c2ccccc2)cc1
Activity (HeLa [1]): 75.3%
Activity (HeLa [2]): 84%

CC(=O)Oc1ccc(CCC(=O)/C=C/C=C/c2ccccc2)cc1
Activity (HeLa [1]): 49.82%
Activity (HeLa [2]): 68.45%

CO[C@@H](CC/C=C/c1ccccc1)CCc1ccccc1
Activity (HeLa [1]): 72.5%
Activity (HeLa [2]): 74.97%

O[C@@H](CCCCc1ccccc1)CCc1ccccc1
Activity (HeLa [1]): 40%
Activity (HeLa [2]): 37.03%

CC(=O)O[C@@H](/C=C/C=C/c1ccccc1)CCc1ccccc1
Activity (HeLa [1]): 47.96%
Activity (HeLa [2]): 58.36%

O=c1c(-c2ccc(O)cc2)coc2cc(O)cc(O)c12 [GENISTEIN]
Activity (HeLa [1]): 72.85%
Activity (HeLa [2]): 75.51%

CC(=O)O[C@@H](CC/C=C/c1ccccc1)CCc1ccccc1
Activity (HeLa [1]): 71.06%
Activity (HeLa [2]): 75.5%

O=C(/C=C/C=C/c1ccccc1)CCc1ccccc1
Activity (HeLa [1]): 43.97%
Activity (HeLa [2]): 33.72%

Oc1ccc(CC[C@@H](O)CC/C=C/c2ccccc2)cc1O
Activity (HeLa [1]): 45.98%
Activity (HeLa [2]): 51.5%

O=C(CC/C=C/c1ccccc1)CCc1ccc(O)cc1
Activity (HeLa [1]): 78.51%
Activity (HeLa [2]): 90.56%

COc1ccc(CCC(=O)/C=C/C=C/c2ccccc2)cc1
Activity (HeLa [1]): 76.77%
Activity (HeLa [2]): 72%

Oc1ccc(CC[C@@H](O)CC/C=C/c2ccccc2)cc1
Activity (HeLa [1]): 57.73%
Activity (HeLa [2]): 52.5%

C(=C\C=C\c1ccccc1)/C=C/Cc1ccccc1
Activity (HeLa [1]): 77.5%
Activity (HeLa [2]): 76.46%

CC(=O)O[C@@H](CCCCc1ccccc1)CCc1ccccc1
Activity (HeLa [1]): 55%
Activity (HeLa [2]): 58.97%

O=C(CCCCc1ccccc1)CCc1ccccc1
Activity (HeLa [1]): 42.18%
Activity (HeLa [2]): 57.5%

O=C(/C=C/CCc1ccccc1)CCc1ccc(O)cc1
Activity (HeLa [1]): 47.08%
Activity (HeLa [2]): 50.86%

O[C@@H](CC/C=C/c1ccccc1)CCc1ccccc1
Activity (HeLa [1]): 52.85%
Activity (HeLa [2]): 42.48%

O=C(CC/C=C/c1ccccc1)CCc1ccccc1
Activity (HeLa [1]): 74.3%
Activity (HeLa [2]): 85.45%

Reference: ChEMBL document CHEMBL1158160, “Diarylheptanoids, new phytoestrogens from the rhizomes of Curcuma comosa: Isolation, chemical modification and estrogenic activity evaluation” (2008)
